Assay results: ChEMBL document CHEMBL4130485, “Inhibitors of Yellow Fever Virus replication based on 1,3,5-triphenyl-4,5-dihydropyrazole scaffold: Design, synthesis and antiviral evaluation” (Eur J Med Chem, 2017)
Calls of active or inactive are those of the source. No cut-off for these calls is given here.

Legend:
Yellow fever virus [1] = details: Yellow fever virus 17D; vaccine (Stamaril Pasteur J07B01); at 20 µM
Human orthopneumovirus = test: Antiviral activity against Human respiratory syncytial virus A2 ATCC VR 1540 infected in African green monkey Vero 76 cells assessed as protection against virus-induced cytopathic effect after 5 days by crystal violet staining-based plaque reduction assay; format: functional, organism-based; details: ATCC VR 1540, Vero 76, 120 h
[2] = Cytotoxicity against bovine MDBK cells assessed as decrease in cell viability after 72 hrs by MTT assay; format: cell-based, Bos taurus; details: cattle
How it was run: (§1)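 Uninfected MDBK (6×10^5 cells/mL, 10% horse serum) or BHK (1×10^6 cells/mL, 10% FBS) cells in MEM-Earle with serial compound dilutions at 37 °C, 5% CO2, run in parallel with the antiviral assays. Viability read by MTT after 72 h. CC50 by linear regression; mean of three determinations.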

[3] = tested on: Bovine viral diarrhea virus 1; test: Antiviral activity against Bovine viral diarrhea virus NADL ATCC VR 534 infected in bovine MDBK cells assessed as protection against virus-induced cytopathic effect after 3 to 4 days by MTT assay; format: functional, organism-based, Bovine viral diarrhea virus 1-NADL; details: Bovine viral diarrhea virus isolates and strains, ATCC VR 534, MDBK
How it was run: (§2)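 BHK-21 cells (MDBK for BVDV) seeded at 5×10^4 (BHK) or 3×10^4 (MDBK) cells/well and grown overnight to confluence. Infected at m.o.i. 0.01 in maintenance MEM-Earle with 0.5% inactivated FBS. Serial compound dilutions added 2 h later (final 100, 20, 4, 0.8 µM; DMSO ≤0.1%). Viability read by MTT after 3–4 days at 37 °C. EC50 obtained by linear regression against untreated controls; mean of three determinations.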

[4] = Cytotoxicity against golden hamster BHK21 cells assessed as decrease in cell viability after 72 hrs by MTT assay; format: cell-based, Mesocricetus auratus, BHK-21
How it was run: as §1

[5] = Selectivity index, ratio of CC50 for golden hamster BHK21 cells to EC50 for Yellow fever virus 17D; format: toxicity; details: read-out: Ratio CC50/EC50
How it was run: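 Selectivity index calculated as BHK-21 CC50 divided by YFV EC50, both from MTT assays.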

Yellow fever virus [6] = test: Potency index, ratio of azauridine EC50 to compound EC50 for Yellow fever virus 17D vaccine (Stamaril Pasteur J07B01); format: functional
dengue virus type 2 = test: Antiviral activity against Dengue virus type 2 clinical isolate infected in golden hamster BHK21 cells assessed as protection against virus-induced cytopathic effect after 3 to 4 days by MTT assay; format: functional, organism-based; details: BHK-21
How it was run: as §2

[7] = tested on: Human immunodeficiency virus 1; test: Antiviral activity against HIV1 3B infected in human MT4 cells assessed as protection against virus-induced cytopathic effect after 4 days by MTT assay; format: functional, organism-based; details: Human immunodeficiency virus 1, 3B, MT4, 96 h
How it was run: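 MT-4 cells (1×10^4/well) in RPMI with serial compound dilutions, infected with 100 CCID50 HIV-1 (m.o.i. 0.01). Viability read by MTT after 4 days at 37 °C. EC50 for 50% protection from cytopathicity obtained by linear regression versus untreated controls; mean of three determinations.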

Yellow fever virus [8] = test: (§3) Antiviral activity against Yellow fever virus 17D vaccine (Stamaril Pasteur J07B01) infected in golden hamster BHK21 cells assessed as protection against virus-induced cytopathic effect at 20 uM pretreated for 2 hrs followed by viral infection and measured after 24 to 36 hrs post infection by MTT assay; format: functional, organism-based
How it was run: (§4)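 Confluent BHK-21 monolayers inoculated at room temperature with YFV 17-D at 1 PFU/cell, adsorbed 60 min and washed. Compound at 20 µM (test) or 90 µM (6-azauridine reference) added 2 h before infection, during the 2 h infection, or in 2-h windows from 0 to 10 h p.i. Wells washed, refed until 10 h, CPE scored at 24–36 h p.i. Cells frozen and titred by plaque assay.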

Human alphaherpesvirus 1 = test: Antiviral activity against Human herpesvirus 1 KOS ATCC VR 1493 infected in African green monkey Vero 76 cells assessed as protection against virus-induced cytopathic effect after 3 days by crystal violet staining-based plaque reduction assay; format: functional, organism-based; details: Human alphaherpesvirus 1, KOS, Vero 76, 72 h
[9] = tested on: Vesicular stomatitis Indiana virus; test: Antiviral activity against Vesicular stomatitis virus Indiana ATCC VR 158 infected in African green monkey Vero 76 cells assessed as protection against virus-induced cytopathic effect after 2 days by crystal violet staining-based plaque reduction assay; format: functional, organism-based; details: ATCC VR 158, Vero 76, 48 h
Yellow fever virus [10] = test: Antiviral activity against Yellow fever virus 17D vaccine (Stamaril Pasteur J07B01) infected in golden hamster BHK21 cells assessed as protection against virus-induced cytopathic effect after 3 to 4 days by MTT assay; format: functional, organism-based; details: BHK-21
How it was run: as §2

[11] = Cytotoxicity against African green monkey Vero 76 cells assessed as decrease in cell viability after 48 to 96 hrs by MTT assay; format: cell-based; details: chlorocebus sabaeus
How it was run: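 Vero 76 cells seeded at 5×10^5 cells/mL in D-MEM with 10% FBS and incubated with serial compound dilutions at 37 °C, 5% CO2. Viability read by MTT after 48–96 h. CC50 by linear regression versus untreated controls.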

Vaccinia virus = test: Antiviral activity against Vaccinia virus Lister ATCC VR 1549 infected in African green monkey Vero 76 cells assessed as protection against virus-induced cytopathic effect after 3 days by crystal violet staining-based plaque reduction assay; format: functional, organism-based; details: Orthopoxvirus vaccinia, ATCC VR 1549, Vero 76, 72 h
[12] = Cytotoxicity against human MT4 cells assessed as decrease in cell viability after 96 hrs by MTT assay; format: cell-based
How it was run: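 Exponentially growing MT-4 cells seeded at 1×10^5 cells/mL in RPMI-1640 with 10% FBS and incubated with serial compound dilutions at 37 °C, 5% CO2. Viability read by MTT after 96 h. CC50 by linear regression versus untreated controls.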

[13] = tested on: Mammalian orthoreovirus 1; test: Antiviral activity against Reovirus 1 infected in golden hamster BHK21 cells assessed as protection against virus-induced cytopathic effect after 3 to 4 days by MTT assay; format: functional, organism-based; details: Mammalian orthoreovirus 1, BHK-21
How it was run: as §2

Enterovirus C = test: Antiviral activity against Enterovirus C Sabin […] infected in African green monkey Vero 76 cells assessed as protection against virus-induced cytopathic effect after 2 days by crystal violet staining-based plaque reduction assay; format: functional, organism-based; details: Vero 76, 48 h
West Nile virus = test: Antiviral activity against West Nile virus clinical isolate infected in golden hamster BHK21 cells assessed as protection against virus-induced cytopathic effect after 3 to 4 days by MTT assay; format: functional, organism-based; details: BHK-21
How it was run: as §2

[14] = Antiviral activity against Human enterovirus B Faulkner ATCC VR 185 infected in African green monkey Vero 76 cells assessed as protection against virus-induced cytopathic effect after 3 days by crystal violet staining-based plaque reduction assay; format: functional, cell-based; details: Faulkner ATCC VR 185, Vero 76, 72 h
[15] = Selectivity index, ratio of CC50 for African green monkey Vero 76 cells to EC50 for Human coxsackievirus B5 Faulkner; format: toxicity; details: read-out: Ratio CC50/EC50
How it was run: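 Selectivity index calculated as Vero 76 CC50 (MTT) divided by CVB-5 plaque-reduction EC50.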

[16] = Selectivity index, ratio of CC50 for bovine MDBK cells to EC50 for Bovine viral diarrhea virus NADL ATCC VR 534; format: toxicity; details: cattle, read-out: Ratio CC50/EC50
How it was run: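 Selectivity index calculated as MDBK CC50 divided by BVDV EC50, both by MTT.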

Yellow fever virus [17] = test: as §3, with “90” for “20”; format: functional, organism-based
How it was run: as §4

[18] = Cytotoxicity against African green monkey Vero 76 cells assessed as decrease in cell viability after 5 days by MTT assay; format: cell-based; details: chlorocebus sabaeus

Row | SMILES | EC50 (Human orthopneumovirus) [µM] | CC50 at 72 h [2] [µM] | EC50 [3] [µM] | CC50 at 72 h [4] [µM] | selectivity ratio [5] | Ratio EC50 (Yellow fever virus [6]) | EC50 (dengue virus type 2) [µM] | EC50 [7] [µM] | EC50 (Human alphaherpesvirus 1) [µM] | EC50 [9] [µM] | EC50 (Yellow fever virus [10]) [µM] | CC50 [11] [µM] | EC50 (Vaccinia virus) [µM] | CC50 at 96 h [12] [µM] | EC50 [13] [µM] | EC50 (Enterovirus C) [µM] | EC50 (West Nile virus) [µM] | EC50 [14] [µM] | selectivity ratio [15] | CC50 at 120 h [18] [µM] | other results
1 | NS(=O)(=O)c1ccc(N2N=C(c3ccc(OCc4ccccc4)cc3)CC2c2ccccc2)cc1 (stereo unspecified) | > 100 | 72 | > 72 | 80 to 84 | 36.4 | 10 | > 80 | > 100 | > 100 | > 100 | 2.2 | > 100 | > 100 | > 100 | > 84 | > 100 | > 80 | > 100 | – | – | inhibition (Yellow fever virus [1]): Active; inhibition (Yellow fever virus [8]): Active
2 | Cc1ccc(C2CC(c3ccc(OCc4ccccc4)cc3)=NN2c2ccc(S(N)(=O)=O)cc2)cc1 (stereo unspecified) | > 100 | 80 | 2.5 | 32 to 36 | 20 | 10 | > 36 | > 35 | > 100 | > 100 | 1.8 | 100 | > 100 | 35 | > 32 | > 100 | > 36 | 13 | 7.7 | – | selectivity ratio [16]: 32
3 | O=c1cnn([C@@H]2O[C@H](CO)[C@@H](O)[C@H]2O)c(=O)[nH]1 [6-AZAURIDINE] | 40 | – | – | > 100 | > 5 | – | – | – | – | – | 20 | 16 | – | – | 18 | – | – | – | – | – | Activity (Yellow fever virus [17]): Active
4 | Cc1ccccc1C1CC(c2ccc(Oc3ccccc3)cc2)=NN1c1ccc(S(N)(=O)=O)cc1 (stereo unspecified) | > 14 | 16 | > 16 | 7 to 8 | 3.6 | 10 | > 8 | 13 | > 90 | > 90 | 2.2 | 90 | > 90 | 36 | > 7 | > 90 | > 8 | > 90 | – | 14 | –
5 | NS(=O)(=O)c1ccc(N2N=C(c3ccc(Oc4ccccc4)cc3)CC2c2ccccc2)cc1 (stereo unspecified) | > 35 | 5 | > 5 | 11 to 13 | 6.2 | 10 | > 13 | 13 | > 85 | > 85 | 2.1 | 85 | > 85 | 42 | > 11 | > 85 | > 13 | 3.5 | 24.3 | 35 | –
6 | Cc1ccc(C2CC(c3ccc(Oc4ccccc4)cc3)=NN2c2ccc(S(N)(=O)=O)cc2)cc1 (stereo unspecified) | > 20 | 21 | > 21 | 8 to 9 | 5 | 10 | > 9 | > 7.2 | > 86 | > 86 | 1.8 | 86 | > 86 | 7.2 | > 8 | > 86 | > 9 | > 86 | – | 20 | –
7 | Cc1cccc(C2CC(c3ccc(Oc4ccccc4)cc3)=NN2c2ccc(S(N)(=O)=O)cc2)c1 (stereo unspecified) | > 14 | 6 | > 6 | 8 to 9 | 5 | 10 | > 9 | > 35 | > 81 | > 81 | 1.8 | 81 | > 81 | 35 | > 8 | > 81 | > 9 | > 81 | – | 14 | –
8 | NS(=O)(=O)c1ccc(N2N=C(c3ccc(OCc4ccccc4)cc3)CC2c2ccccc2F)cc1 (stereo unspecified) | > 100 | > 100 | 52 | 90 to 92 | 50 | 10 | > 90 | > 39 | > 100 | > 100 | 1.8 | > 100 | > 100 | 39 | > 92 | > 100 | > 90 | > 100 | – | – | inhibition (Yellow fever virus [1]): Active; selectivity ratio [16]: > 1.9; inhibition (Yellow fever virus [8]): Active
9 | NS(=O)(=O)c1ccc(N2N=C(c3ccc(OCc4ccccc4)cc3)CC2c2cccc(F)c2)cc1 (stereo unspecified) | > 25 | 15 | 10 | 9 to 11 | 5.5 | 10 | > 11 | > 65 | > 90 | > 90 | 2 | 90 | > 90 | 65 | > 9 | > 90 | > 11 | 8.5 | 10.6 | 25 | selectivity ratio [16]: 1.5
